# Assay outcomes from PubChem BioAssay.
# Shown are actives, neighbours in structure and some others; about 1.8% of the full set was active somewhere.
# SUMO1 PPI mod: modulators of SUMO1 protein-protein interactions, primary screen, biochemical, uHTS; Small ubiquitin-related modifier 1 (Homo sapiens), P63165; SUMO1 binding to a labelled peptide, TR-FRET, 1 h; inhibition, % at 20 µM; hit rate 0.33% among 360,000; AID 602429, 2012; in the data active = inhibition above about 37%
# STEP inh: STEP phosphatase inhibitors, primary screen, biochemical, fluorescence intensity, uHTS | recombinant STEP, OMFP fluorogenic substrate | inhibition, % at 20 µM | AID 588621, 2011 | hit rate 0.25% among 360,000;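 active = inhibition at 20 µM, scaled per plate between control wells, above about 37%, limit read from the data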;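 note: 0% = DMSO with enzyme and substrate and 100% = substrate only without enzyme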
#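 Material: STEP (striatal-enriched tyrosine phosphatase) enzyme, cell-free | Medium: 50 mM Bis-Tris pH 6.0 with 2.5 mM DTT and 0.005% Tween 20 | Read-out: Percent inhibition scaled to no-enzyme and uninhibited-enzyme controls, plate-pattern corrected | Signal: Fluorescence read at 480 nm ex / 540 nm em | Times: 20 min reaction, room temperature, in the dark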
# DNMT1 inh: human DNMT1 methyltransferase inhibitors, primary screen, biochemical, molecular beacon, fluorescence, HinP1I cleavage, uHTS; AID 588458, 2011; hit rate 0.83% among 360,000; DNA (cytosine-5)-methyltransferase 1 (Homo sapiens), P26358; inhibition (reported as % activation of signal), % at 10 µM; in the data active = inhibition above about 50%
# Target sequence (P26358 504-1616 limits assumed): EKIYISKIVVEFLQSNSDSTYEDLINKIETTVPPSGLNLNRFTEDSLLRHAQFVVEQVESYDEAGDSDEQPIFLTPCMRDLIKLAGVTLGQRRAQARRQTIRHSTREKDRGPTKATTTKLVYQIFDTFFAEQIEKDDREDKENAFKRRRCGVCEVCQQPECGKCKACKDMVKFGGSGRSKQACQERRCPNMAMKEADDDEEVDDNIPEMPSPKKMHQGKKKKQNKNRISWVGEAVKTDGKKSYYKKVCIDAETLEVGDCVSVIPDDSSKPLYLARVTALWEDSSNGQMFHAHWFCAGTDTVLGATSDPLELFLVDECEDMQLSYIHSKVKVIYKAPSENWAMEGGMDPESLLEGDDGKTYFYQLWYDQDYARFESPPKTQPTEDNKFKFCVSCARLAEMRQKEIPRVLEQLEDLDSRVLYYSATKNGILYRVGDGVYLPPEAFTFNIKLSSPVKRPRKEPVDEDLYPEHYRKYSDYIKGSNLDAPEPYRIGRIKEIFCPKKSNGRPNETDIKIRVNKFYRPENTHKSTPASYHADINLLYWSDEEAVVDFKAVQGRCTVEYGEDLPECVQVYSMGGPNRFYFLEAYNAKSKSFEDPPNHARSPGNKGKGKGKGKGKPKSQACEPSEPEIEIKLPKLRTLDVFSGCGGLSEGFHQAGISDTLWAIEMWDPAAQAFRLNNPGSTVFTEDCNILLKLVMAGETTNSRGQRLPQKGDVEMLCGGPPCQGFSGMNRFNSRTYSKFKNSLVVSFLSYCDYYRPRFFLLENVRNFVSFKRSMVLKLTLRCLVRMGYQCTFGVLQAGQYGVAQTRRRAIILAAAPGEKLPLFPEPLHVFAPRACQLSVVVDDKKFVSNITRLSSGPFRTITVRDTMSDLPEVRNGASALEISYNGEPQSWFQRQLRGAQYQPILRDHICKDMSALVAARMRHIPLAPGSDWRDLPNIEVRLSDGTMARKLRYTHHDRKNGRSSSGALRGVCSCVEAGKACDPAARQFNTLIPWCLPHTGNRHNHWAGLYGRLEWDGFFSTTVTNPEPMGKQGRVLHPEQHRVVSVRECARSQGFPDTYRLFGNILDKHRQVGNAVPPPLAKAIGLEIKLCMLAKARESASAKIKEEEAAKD
# Scp-1 inhibitor: Scp-1 phosphatase inhibitors, primary screen, biochemical, colorimetric, uHTS. Recombinant Scp1, phosphopeptide, malachite green phosphate absorbance. AID 493091, 2011. Carboxy-terminal domain RNA polymerase II polypeptide A small phosphatase 1 (Homo …. hit rate 0.88% among 340,000. inhibition, % at 20 µM;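 active = inhibition above about 50% at 20 µM, limit read from the data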;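 note: plate controls were DMSO wells with enzyme for no effect and wells lacking enzyme for full effect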
#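 Test system: SCP-1 catalytic domain; Buffer or medium: Acidic Tris acetate buffer with magnesium and detergent; Also added: Phosphorylated 17-residue peptide substrate; Compound: single 20 µM dose, 1% DMSO; Schedule: enzyme reaction 45 min at room temperature, colour 5 min, stabilisation 30 min; Signal: Phosphate-binding colour reagent, absorbance read at 630 nm.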
# LMPTP block: LMPTP phosphatase inhibitors, primary screen, biochemical, fluorescence intensity, uHTS; recombinant LMPTP-A, OMFP fluorogenic substrate; hit rate 0.22% among 360,000; inhibition, % at 20 µM; Low molecular weight phosphotyrosine protein phosphatase (Homo sapiens), P24666; AID 651560, 2012;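 active = compounds that cut the enzyme signal by at least half of the control window in the single-dose screen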;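 note: plate controls were DMSO wells with enzyme plus substrate for no effect and substrate without enzyme for full effect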
#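 Buffer or medium: Bis-Tris pH 6.0, DTT, detergent; Assay system: LMPTP-A enzyme; Quantity: 0.625 nM enzyme; Detection: endpoint fluorescence intensity; Times: 50 min dark incubation at room temperature; Controls: substrate-only low control, DMSO enzyme-plus-substrate high control; Doses: single 20 µM dose; Read-out: percent inhibition versus substrate-only and uninhibited controls; Reagent: 400 µM OMFP.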
# * hit, by the source's call; x = no result given.
SMILES,SUMO1 PPI mod,STEP inh,DNMT1 inh,Scp-1 inhibitor,LMPTP block
Cc1cc(=O)oc2cc(OCC(=O)N/N=C/c3cc([N+](=O)[O-])ccc3O)ccc12,7,94*,20,30,71*
Cc1cccc(NC(=O)CN2C(=O)S/C(=C\c3ccccn3)C2=O)c1,-1,3,12,-4,2
O=C(N=Nc1c(O)[nH]c2ccc(F)cc12)c1ccc(NS(=O)(=O)c2cccs2)cc1,-4,2,48,-10,53*
Cc1ccc(C2=NOC(=O)/C2=C\C=C\c2ccccc2)cc1,41*,-2,28,-10,2
COc1ccc(NC(=O)CSc2nnnn2C)cc1S(=O)(=O)N1CCCCC1,-2,-6,3,-5,-2
CCN1CCC(O)(C(C(=O)OC)c2ccccc2)CC1 (configuration not stated),2,0,-2,-10,0
C[C@H]1CN([C@@H](C)CO)C(=O)CCCn2cc(nn2)CO[C@@H]1CN(C)C(=O)Nc1ccc(F)cc1,8,0,5,x,-1
O=[N+]([O-])c1c(O)c(Cl)cc(Cl)c1Cl (tested in a mixture with another compound),4,3,-1,-7,1
O=C(COC(=O)c1ccc(Br)o1)c1ccc(S(=O)(=O)N2CCCCC2)cc1,3,4,-7,-8,3
Cc1nc(S/C(=C\c2ccc(-c3ccc(C(=O)O)c(Cl)c3)o2)C(=O)O)n[nH]1,57*,26,91*,83*,10
CCOC(=O)C1CN(S(=O)(=O)c2cc(OC)ccc2OC)C1,1,1,1,-10,0
NC(=S)NN=Cc1nccc2ccccc12,-25,0,-3,23,0
CCNC(=O)COC(=O)CCC(=O)c1cccs1,2,-1,9,4,-2
Nc1ccn(Cc2ccc(F)cc2)n1,76*,-2,0,1,-1
CCCNC(=O)C1(C)CCN(Cc2cccc(OC(=O)c3ccccc3)c2)C1 (configuration not stated),-4,-2,0,x,2
CC(C)Oc1ccc(C(=O)Nc2ccc(N3CCCC3)cc2)cc1,-34,-4,53*,3,5
CC1CCc2c(sc3ncnc(SCC(=O)Nc4ccc(C(=O)O)cc4)c23)C1 (configuration not stated),19,2,2,-5,36
C/C=C\C=C/C(=O)Nc1cccc(C2=NOC3(C2)C[C@@H](C(N)=O)N(C(=O)/C=C/C=C\C)C3)c1 (some centres not stated),95*,2,64*,80*,6
Oc1ccc(/C=N/Nc2ccnc3cc(Cl)ccc23)cc1O,55*,2,4,-7,48
COc1ccccc1/C=N/Nc1cc(C)nc2ccc(C)cc12,7,0,3,3,1
Cc1ccc(-c2cc3c(N=O)c4ccccc4c-3n[nH]2)cc1,-4,18,75*,16,21
COc1cccc(N2CCN(S(=O)(=O)c3ccc(-c4cnc(C5CC5)o4)cc3)CC2)c1,7,0,38,3,0
Cc1nc2ccc(C(=O)Nc3cccc(OCC(=O)N(C)C)c3)cn2c1N(C)CC1CCCCC1,5,1,-10,x,1
Nc1nc(N)c(Cc2ccc(Cl)cc2Cl)c(N)n1,-2,2,2,-7,64*
